One data set addresses T1, JAK3 (Homo sapiens, UniProt P52333).
T1 sequence (P52333 1-1124): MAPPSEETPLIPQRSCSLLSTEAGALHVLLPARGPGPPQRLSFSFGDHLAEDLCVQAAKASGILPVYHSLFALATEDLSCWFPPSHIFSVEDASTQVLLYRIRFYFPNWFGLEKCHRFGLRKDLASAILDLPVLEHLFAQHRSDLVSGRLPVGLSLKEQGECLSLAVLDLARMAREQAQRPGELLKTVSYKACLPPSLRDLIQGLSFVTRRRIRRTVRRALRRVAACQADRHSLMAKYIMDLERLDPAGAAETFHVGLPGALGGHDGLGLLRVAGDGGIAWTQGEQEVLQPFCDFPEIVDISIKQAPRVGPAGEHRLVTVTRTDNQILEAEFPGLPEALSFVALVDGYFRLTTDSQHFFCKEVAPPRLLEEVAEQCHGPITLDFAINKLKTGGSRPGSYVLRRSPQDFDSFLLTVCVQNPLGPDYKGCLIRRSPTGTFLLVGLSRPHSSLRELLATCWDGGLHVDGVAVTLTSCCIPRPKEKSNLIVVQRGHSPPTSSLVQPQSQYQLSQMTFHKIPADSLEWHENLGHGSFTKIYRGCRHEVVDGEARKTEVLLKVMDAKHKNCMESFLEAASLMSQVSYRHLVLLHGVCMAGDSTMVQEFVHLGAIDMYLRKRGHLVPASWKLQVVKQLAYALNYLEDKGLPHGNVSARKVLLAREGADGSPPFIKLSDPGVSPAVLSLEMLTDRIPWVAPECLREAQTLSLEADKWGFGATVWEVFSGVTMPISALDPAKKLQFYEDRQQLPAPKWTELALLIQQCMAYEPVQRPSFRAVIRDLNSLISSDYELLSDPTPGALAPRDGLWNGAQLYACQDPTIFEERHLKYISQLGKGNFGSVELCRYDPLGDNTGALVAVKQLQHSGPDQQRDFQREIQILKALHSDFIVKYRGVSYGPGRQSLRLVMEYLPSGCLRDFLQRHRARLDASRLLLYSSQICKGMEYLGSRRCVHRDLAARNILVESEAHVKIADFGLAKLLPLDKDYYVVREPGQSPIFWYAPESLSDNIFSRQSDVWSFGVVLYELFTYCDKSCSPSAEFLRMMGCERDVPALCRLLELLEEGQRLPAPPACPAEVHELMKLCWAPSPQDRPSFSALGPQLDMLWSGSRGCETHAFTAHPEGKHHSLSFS
The data set is described as follows: JAK3 enzymatic assay, 1 mM ATP. In kind it is biochemical.

Another data set can be described thus: Basic pKa, measured. In kind it is physicochemical.
Data set [1] is described as follows: Thermodynamic solubility, pH 7.4. The data set is classed as physicochemical.
Data set [2] is described as follows: Kinetic solubility, pH 6.8. In kind it is physicochemical. The following applies: pH 6.8, aqueous buffer, kinetic from dmso stock.
Data set [3] in a line: Caco-2 permeability, pH 6.5. The data set is classed as in vitro ADME. As to conditions: human, Caco-2, pH 6.5. Background: Caco-2 cells form a polarised layer with tight junctions and transporters.
The nature of data set [4]: In vitro rat plasma protein binding. In kind it is in vitro ADME.
A short description of data set [5]: In vivo plasma PK after IV dosing in rats. The following applies: rat. Put shortly: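 Rats received a single IV bolus of test compound, at 1.0 or 0.5 mg/kg depending on compound; n=2. Plasma was then sampled to derive clearance, steady-state volume of distribution and terminal half-life.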
Data set [6] is described as follows: Lung and plasma PK after single intratracheal dose in treatment-naïve rats. The data set is classed as in vivo. The following applies: rat. The procedure, abridged: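 Treatment-naïve rats were given a single IT dose, at a lung-deposited dose of 52 or 30 µg/kg depending on compound. Plasma and lungs were sampled at 0.03, 0.5, 2, 6, 8 and 24 h, three animals per time point. Post-caval lobes were bead-homogenized in Ringer's solution. Samples were protein-precipitated with acetonitrile containing 0.2% formic acid and internal standard, then analysed by LC-MS/MS.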

Data set [7] concerns IFNα-induced STAT1 phosphorylation in human T cells or monocytes. The data set can be described thus: IFNα-induced STAT1 phosphorylation, flow cytometry. The data set is classed as cell-based. As to conditions: read-out: IC50, IFNα, STAT1. The procedure, abridged: (§1)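 PBMCs were isolated by density gradient from healthy human donor blood, sometimes enriched for lymphocytes or monocytes, and rested. Cells were preincubated with serially diluted test compound (DMSO vehicle), then stimulated with the relevant cytokine. They were fixed (formaldehyde), permeabilized and stained for phospho-STAT, with isotype-control gates and surface-marker cell gating. Flow cytometry gave % phospho-STAT+ cells. Inhibition was calculated versus vehicle-treated stimulated cells to derive IC50.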
(In flow cytometry, cells or beads pass a laser one at a time.)

The test system of data set [8] is IL-12-induced STAT4 phosphorylation in human CD3+ T cells and CD56+ NK cells. The data set is described as follows: IL-12-induced STAT4 phosphorylation, flow cytometry. The following applies: T-cell, read-out: IC50, IL-12, STAT4. In kind it is cell-based. The procedure, abridged:
as §1

The subject of data set [9] is IL-4-induced STAT6 phosphorylation in human CD4+ T cells. The data set can be described thus: IL-4-induced STAT6 phosphorylation, flow cytometry. The data set is classed as cell-based. As to conditions: read-out: IC50, IL-4, STAT6. Put shortly: as §1
Data set [10] relates to IL-2-induced STAT5 phosphorylation in human T cells. The data set is described as follows: IL-2-induced STAT5 phosphorylation in human T cells, flow cytometry. In kind it is cell-based. As to conditions: T-cell, read-out: IC50, IL-2, STAT5 (human). The procedure, abridged:
as §1

In data set [11] the test system is IL-13-induced STAT6 phosphorylation in human CD14+ monocytes. The data set is described as follows: IL-13-induced STAT6 phosphorylation in monocytes. The following applies: Monocyte, read-out: IC50, IL-13, STAT6. The data set is classed as cell-based. Put shortly:
as §1

The test system of data set [12] is TSLP-induced production of CCL17 in human CD14+ monocytes. The data set can be described thus: TSLP-induced CCL17 release in monocytes. The data set is classed as cell-based. The following applies: Monocyte, read-out: IC50, TSLP, CCL17. Put shortly: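 Human monocytes were taken from PBMCs isolated by density gradient from healthy donor blood. They were preincubated with serially diluted test compound (DMSO vehicle), then stimulated with recombinant TSLP. Supernatants were collected by brief centrifugation, and released CCL17 was quantified by ELISA or MSD U-plex immunoassay. Reduction versus vehicle-treated stimulated cells gave IC50.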

The test system of another data set is STAT3 phosphorylation. The data set can be described thus: pSTAT3 in whole lung homogenate, OVA-challenged rats. In kind it is in vivo, rat. As to conditions: IT dosing, 2 hours after OVA challenge, vs OVA/vehicle. Put shortly: (§2)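 In the OVA-sensitized, OVA-challenged rat model, test compound was given IT 1 h before challenge. Post-caval lung lobes taken 2 h after challenge were powderized in liquid nitrogen and lysed in buffer with protease/phosphatase inhibitors. Protein was measured by Bradford assay. Lysate (10 µg protein) was run on MSD phospho-STAT3/STAT5a/STAT5b/Akt(T308) plates, and blank-subtracted electrochemiluminescence was read.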

For another data set, the system named is STAT5a phosphorylation. The data set is described as follows: pSTAT5a in whole lung homogenate, OVA-challenged rats. The data set is classed as in vivo, rat. As to conditions: IT dosing, 2 hours after OVA challenge, vs OVA/vehicle. Put shortly:
as §2

The next data set relates to STAT5b phosphorylation. The data set can be described thus: pSTAT5b in whole lung homogenate, OVA-challenged rats. The data set is classed as in vivo, rat. The following applies: IT dosing, 2 hours after OVA challenge, vs OVA/vehicle. The procedure, abridged:
as §2

For data set [13], the system named is phosphorylated STAT3-positive cell nuclei. The data set can be described thus: pSTAT3 immunohistochemistry of lung sections, OVA-challenged rats. In kind it is in vivo, rat. The following applies: OVA/AZD4604 1 mg/kg versus OVA/vehicle.
A further data set relates to NF-κB. The data set is described as follows: NF-κB p65 analysis in lung tissue, OVA rat model. The data set is classed as in vivo. As to conditions: lung tissue 2 hours after OVA challenge. Put shortly: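 In the OVA-sensitized, OVA-challenged rat model, test compound was given IT 1 h before challenge. Lungs were powderized 2 h after challenge and nuclear extracts prepared with a nuclear extraction kit. Nuclear extract (10 µg) was assayed for NF-κB p65 activation by TransAm ELISA-type assay.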

A further data set relates to pAkt. The data set can be described thus: pAkt analysis in lung tissue, OVA rat model. The data set is classed as in vivo. As to conditions: lung tissue 2 hours after OVA challenge. Put shortly: as §2
For another data set, the system named is OVA-challenged rats. The data set is described as follows: Airway and lung inflammation in OVA-induced rat model of asthma. The following applies: IT. The data set is classed as in vivo. Put shortly:
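Rats sensitized IP with OVA (100 µg/rat) in aluminium/magnesium hydroxide on days 0, 14, 21 and challenged day 28 with 1% aerosolized OVA for 30 min. Test compound was given IT under isoflurane at 1 mL/kg, 1 h before challenge (100–3000 µg/kg). BAL (2 × 3 mL RPMI) was taken 24 h post-challenge. Leukocytes were counted automatically, with differentials from Wright-stained cytospins; n=7–10/group.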

Another data set has as its target JAK1 (Homo sapiens, UniProt P23458). As to conditions: biochemical assays; cited from earlier work.

Converted amounts (≈) assume the structure as drawn.

JAK1, sequence (P23458 whole entry): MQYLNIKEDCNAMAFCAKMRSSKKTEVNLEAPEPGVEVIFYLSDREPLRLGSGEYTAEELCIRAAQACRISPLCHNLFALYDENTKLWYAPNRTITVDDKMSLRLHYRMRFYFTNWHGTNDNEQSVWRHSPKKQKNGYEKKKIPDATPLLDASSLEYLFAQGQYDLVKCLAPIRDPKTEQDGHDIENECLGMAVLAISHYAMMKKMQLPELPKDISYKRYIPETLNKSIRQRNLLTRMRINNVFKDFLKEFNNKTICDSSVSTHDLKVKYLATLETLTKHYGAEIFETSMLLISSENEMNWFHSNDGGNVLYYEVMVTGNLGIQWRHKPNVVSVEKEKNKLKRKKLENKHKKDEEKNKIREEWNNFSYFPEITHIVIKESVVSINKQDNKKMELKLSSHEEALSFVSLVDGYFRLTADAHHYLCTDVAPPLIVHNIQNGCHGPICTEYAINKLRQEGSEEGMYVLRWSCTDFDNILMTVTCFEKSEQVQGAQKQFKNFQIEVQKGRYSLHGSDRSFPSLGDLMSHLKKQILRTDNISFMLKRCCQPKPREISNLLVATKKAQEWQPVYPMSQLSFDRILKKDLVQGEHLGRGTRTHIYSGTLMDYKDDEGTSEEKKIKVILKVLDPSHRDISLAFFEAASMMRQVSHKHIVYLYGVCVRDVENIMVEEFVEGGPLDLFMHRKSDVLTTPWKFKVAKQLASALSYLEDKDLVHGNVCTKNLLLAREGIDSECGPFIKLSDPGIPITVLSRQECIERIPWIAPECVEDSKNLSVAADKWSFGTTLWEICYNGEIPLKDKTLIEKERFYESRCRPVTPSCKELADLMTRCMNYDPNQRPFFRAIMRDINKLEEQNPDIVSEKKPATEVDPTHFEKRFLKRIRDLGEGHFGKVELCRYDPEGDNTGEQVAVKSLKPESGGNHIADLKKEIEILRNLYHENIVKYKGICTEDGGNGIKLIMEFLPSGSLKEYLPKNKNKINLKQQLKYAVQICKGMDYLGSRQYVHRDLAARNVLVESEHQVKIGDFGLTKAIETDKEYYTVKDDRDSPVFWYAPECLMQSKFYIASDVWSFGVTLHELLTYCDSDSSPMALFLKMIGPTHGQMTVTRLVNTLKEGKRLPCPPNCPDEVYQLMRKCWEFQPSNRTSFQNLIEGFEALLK

On to `COC[C@H](C(=O)Nc1cccc2c(-c3nc(Nc4cccc(S(C)(=O)=O)c4F)ncc3F)c[nH]c12)N1CCN(C)CC1` [AZD4604], for which the half-maximal inhibitory concentration (IC50) is above 10000 nM against JAK3; 1.2 nM in data set [7]; 98 nM in [8]; 16.9 nM in [9]; 21 nM in data set [10]; 23.1 nM in data set [11]. In addition, in data set [12], the IC50 amounted to 57 nM. Also, the pKa in the data set “Basic pKa, measured” turned out to be 7.9. This molecule also showed a thermodynamic solubility in data set [1] of 6.6 µM (≈ 3.96 µg/mL). In addition, the kinetic solubility in data set [2] was determined as 18 µM (≈ 10.8 µg/mL). In data set [3], this molecule displayed an apparent permeability (Papp) of 6.7 ×10⁻⁶ cm/s. The “In vitro rat plasma protein binding, % free” value in [4] is reported as 10.4 % free. The molecule further displayed a Vd in data set [5] of 9.9 L/kg. In [5], this molecule showed a clearance of 33 mL/min/kg. Besides, the half-life in [5] was 4.2 h; in data set [6] (lung, inhaled or intranasal), around 5 h; in data set [6] (lung, other: intratracheal), 5 h; in data set [6] (plasma, inhaled or intranasal), around 5 h. Also, the “proportion of the dose remaining in whole lung tissue 24 hours after administration” value in [6] (IT, assuming 100% lung deposition) is 0.3%. Besides, the “STAT3 phosphorylation in whole lung homogenates” value with STAT3 phosphorylation is “dose-dependently inhibited”. Moreover, the “STAT5a phosphorylation in whole lung homogenates” value in the data set on STAT5a phosphorylation is given as “dose-dependently inhibited”. Moreover, the “STAT5b phosphorylation in whole lung homogenates” value in the data set on STAT5b phosphorylation was “dose-dependently inhibited”. Also, in [13] (P < 0.01), the “proportion of phosphorylated STAT3-positive cell nuclei in endothelium and bronchial epithelium” value is on record as “significantly reduced”. Also, the “proportion of phosphorylated STAT3-positive cell nuclei in the alveolar epithelium” value in [13] (P < 0.05) was “significantly reduced”. In the data set on NF-κB, the “effect on NF-κB” value was “no significant effect”. The “effect on pAkt” value in the data set on pAkt is recorded as “no significant effect”. Also, the “eosinophil numbers in BALF” value in the data set on OVA-challenged rats (24 hours after OVA challenge, vs OVA/vehicle) was “numerically reduced”. Also, in the data set on OVA-challenged rats (24 hours after OVA challenge, vs vehicle, to levels seen in saline-challenged animals), the “eosinophil numbers in lung tissue” value was “reduced”. The “cytokines eotaxin and IL-1β in BALF” value in the data set on OVA-challenged rats (vs OVA/vehicle) is listed as “numerically lowered”. Besides, in the data set on OVA-challenged rats (vs OVA/vehicle), the “levels of lymphocytes, neutrophils, and macrophages in BALF” value was “numerically lowered”.

Take `CN(CCC#N)C1CCN(C(=O)Cn2cc(NC(=O)c3cnn4cccnc34)c(-c3cc(Cl)ccc3OC(F)F)n2)CC1` [GDC-0214]: the “increased selectivity for JAK1 over JAK2” value at JAK1 is “twofold”.

Turning to `CN(CCC#N)C1CCN(C(=O)Cn2cc(NC(=O)c3cnn4cccnc34)c(-c3cc(Cl)ccc3OC(F)F)n2)CC1` [iJak-381], the “increased selectivity for JAK1 over JAK2” value at JAK1 was “sixfold”.

One may read the IC50 as the concentration at which inhibition is half-maximal. What is called pKa is the negative logarithm of the acid dissociation constant. One may read the thermodynamic solubility as the concentration in solution at equilibrium with solid. As a reminder, the solubility (kinetic) is solubility judged after dilution from a stock solution rather than from solid. As usually defined, the Papp is a coefficient for how fast a substance crosses the barrier. A lower Papp goes with poor permeation. For orientation: Vd means the apparent volume that relates the amount in the body to the concentration in plasma or blood. In general, clearance refers to the volume of plasma or blood freed of the substance per unit of time. A lower clearance goes with inefficient removal. One may read the half-life as the time in which the quantity being followed falls by half. Read a high half-life as slow decline.

(Values after paper PMC9441147 (Drug Design, Development and Therapy, 2022).)
